From ChEMBL document CHEMBL3397023, “Synthesis and evaluation of multi-functional NO-donor/insulin-secretagogue derivatives for the treatment of type II diabetes and its cardiovascular complications” (Bioorg Med Chem, 2015)
The source made the active and inactive calls. The calls are words filed in the database; no cut-off is given here.

Assays:
Aorta [1] = assay: Maximal vasorelaxant activity in Wistar rat endothelium-denuded aortic ring assessed as reduction of KCl-induced contraction at 30 uM relative to control; type: functional
Method in brief: (§1)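 Rat aortic rings were pre-contracted with KCl 30 mM and exposed to cumulative test concentrations. Potency: pIC50, the negative log of the concentration halving KCl-induced tone. Efficacy: Emax, the maximal relaxation at the highest concentration tested. Both given as mean ± SEM.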

Aorta [2] = assay: Vasorelaxant activity in Wistar rat endothelium-denuded aortic ring assessed as reduction of KCl-induced contraction; type: functional, tissue-based; method in brief: as §1
Rattus norvegicus [3] = assay: Cardio-protective anti-ischemic activity in STZ-treated Wistar rat heart assessed as reduction in ischemic area at 18.2 mg/kg, ip for 7 days followed by treatment hearts submitted to 30 mins ischemia measured after 120 mins of reperfusion; type: functional, organism-based; design: dose 18.2 mg/kg
Method in brief: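 STZ-diabetic male Wistar rats (50 mg/kg ip; fasting glycemia 100–150 mg/dl) dosed ip daily for 7 days from day 11, with vehicle normoglycemic rats as reference. Langendorff hearts: 30 min equilibration, 30 min ischemia, 120 min reperfusion. Then 2 mm left-ventricle slices were stained with triphenyltetrazolium chloride, and damaged area was measured by planimetry as % of whole area. Mean ± SEM.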

Rattus norvegicus [4] = assay: Hypoglycemic activity in STZ-treated Wistar rat diabetic model at 75.8 mg/kg, ip after 10 mins treated with 1 g/kg, ip glucose; type: functional, organism-based; design: dose 75.8 mg/kg
Method in brief: (§2)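 Male Wistar rats (250–300 g) made diabetic with streptozotocin 50 mg/kg ip (fasting glycemia 100–150 mg/dl at day 4), fasted 24 h, then dosed ip. Glucose 1 g/kg ip was given 10 min later. Blood glucose was read by tail puncture with a glucometer at 0, 15, 30, 45, 60, 90 and 120 min, and AUC was calculated. Vehicle normoglycemic rats served as reference.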

Rattus norvegicus [5] = assay: Cardio-protective anti-ischemic activity in STZ-treated Wistar rat heart assessed as recovery of functional parameter at 18.2 mg/kg, ip for 7 days followed by treatment hearts submitted to 30 mins ischemia measured after 120 mins of reperfusion; type: organism-based; design: dose 18.2 mg/kg
Method in brief: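 Male Wistar rats (250–300 g) given streptozotocin 50 mg/kg ip; those with fasting glycemia 100–150 mg/dl at day 4 were used. From day 11, daily ip dosing for 7 days, with vehicle-treated normoglycemic rats as reference. Hearts were taken under heparin and pentobarbital, Langendorff-perfused, equilibrated 30 min, then 30 min ischemia and 120 min reperfusion. Read-out: RPP recovery %, mean ± SEM.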

Rattus norvegicus [6] = assay: Hypoglycemic activity in STZ-treated Wistar rat diabetic model at 50 mg/kg, ip after 10 mins treated with 1 g/kg, ip glucose; type: functional, organism-based; design: dose 50 mg/kg; method in brief: as §2

Row | IC50 (Aorta [2]) [µM] | SMILES | Emax at 30 µM (Aorta [1]) [%] | also measured
1 | 13.2 | CCOc1cc(CC(=O)N[C@@H](CC(C)C)c2ccccc2N2CCCCC2)ccc1C(=O)OCc1cccc(CO[N+](=O)[O-])c1 | 79 | 
2 | 23.4 | CC(O[N+](=O)[O-])c1ccc(COC(=O)[C@@H](Cc2ccccc2)NC(=O)[C@H]2CC[C@H](C(C)C)CC2)cc1 (stereo partly specified) | 58 | 
3 | 5.01 | CCOc1cc(CC(=O)N[C@@H](CC(C)C)c2ccccc2N2CCCCC2)ccc1C(=O)OCc1ccc(C(C)O[N+](=O)[O-])cc1 (stereo partly specified) | 84 | 
4 |  | CCOc1cc(CC(=O)N[C@@H](CC(C)C)c2ccccc2N2CCCCC2)ccc1C(=O)OCc1cccc(C(C)O[N+](=O)[O-])c1 (stereo partly specified) | 26 | 
5 | 5.01 | CC(C)[C@H]1CC[C@H](C(=O)N[C@H](Cc2ccccc2)C(=O)OCc2ccc(CO[N+](=O)[O-])cc2)CC1 | 93 | Activity (Rattus norvegicus [3]): Active; Activity (Rattus norvegicus [4]): Active; Activity (Rattus norvegicus [5]): Active
6 |  | CC(C)[C@H]1CC[C@H](C(=O)N[C@H](Cc2ccccc2)C(=O)OCc2cccc(CO[N+](=O)[O-])c2)CC1 | 45 | 
7 |  | CC(C)[C@H]1CC[C@H](C(=O)N[C@H](Cc2ccccc2)C(=O)O)CC1 |  | Activity (Rattus norvegicus [6]): Active
8 | 8.13 | CCOc1cc(CC(=O)N[C@@H](CC(C)C)c2ccccc2N2CCCCC2)ccc1C(=O)OCc1ccc(CO[N+](=O)[O-])cc1 | 94 | 
